This note sets out measurements from ChEMBL document CHEMBL4007422 (J Med Chem, 2017).

Data set [1] addresses Cytochrome P450 2E1 (Homo sapiens, UniProt P05181). Briefly: Inhibition of CYP2E1 in human liver microsomes in presence of NADPH by LC-MS/MS analysis. Format: ADME. Put shortly: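 Pooled human liver microsomes. IC50 determined from isoform-specific marker activities for CYP1A2, 2A6, 2B6, 2C8, 2C9, 2C19 (mephenytoin hydroxylation) and 2E1.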
(In general: Microsomes from liver hold many membrane-bound enzymes, among them those of drug oxidation.)

Data set [2] concerns the target Cytochrome P450 1A2 (Homo sapiens, UniProt P05177). The experiment in a line: Induction of CYP1A2 activity in human hepatocytes at 0.01 to 1 uM preincubated for 3 days followed by substrate addition measured after 30 mins. The conditions noted are these: 0.5 h. The class given is ADME, cell-based. Put shortly: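 Plateable human hepatocytes exposed to 0.01, 0.1 and 1.0 μM. CYP1A2, CYP2B6 and CYP3A4 induction read as both mRNA expression and enzyme activity.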

For data set [3], the system named is Salmonella typhimurium. Briefly: Mutagenicity in Salmonella typhimurium TA100 in presence of metabolic activation. The class given is toxicity. The conditions noted are these: salmonella enterica subsp. enterica serovar typhimurium.
Data set [4] deals with Rattus norvegicus. Briefly: Increase in acetylcholine level in Wistar rat ventral hippocampus at 3 mg/kg, po after 6 hrs by LC-MS/MS based microdialysis method. The class given is functional, organism-based. Put shortly:
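Male Wistar rats (240−300 g) fitted under isoflurane with a ventral hippocampal guide cannula (AP −5.2, ML +5.0, DV −3.8 mm from bregma). Probe (4 mm membrane) inserted 16 h before study. Perfusion with aCSF pH 7.2 at 1.5 μL/min, 2 h stabilization, five basal 20-min samples. Test agent given p.o.; donepezil and memantine (1 mg/kg s.c. each) given 30 min later in combination arms. Dialysates collected 6 h (4 h for combination), acetylcholine measured by LC-MS/MS, expressed as % of mean basal.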

In data set [5] the test system is Salmonella typhimurium. Briefly: Mutagenicity in Salmonella typhimurium TA100 in absence of metabolic activation. The conditions noted are these: salmonella enterica subsp. enterica serovar typhimurium. The class given is toxicity.
Data set [6] deals with Rattus norvegicus. The experiment in a line: Toxicity in Wistar rat assessed as induction of cholinergic side effects at 1 and 3 mg/kg, po in presence of 1 mg/kg of donepezil and memantine administered sc 30 mins post compound treatment measured after 4 hrs by LC-MS/MS based microdialysis method relative to control. Format: organism-based. The conditions noted are these: in vivo. Put shortly: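 The probe (4 mm membrane) was inserted 16 h before the study and perfused with aCSF (pH 7.2) at 1.5 μL/min, with 2 h stabilization. Five 20-min basal samples were taken before oral compound. Donepezil and memantine (1 mg/kg s.c. each) were given 30 min later. Dialysates were collected for 4 h and acetylcholine measured by LC-MS/MS as % of basal. Comparison was against donepezil+memantine by two-way ANOVA.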

The source made the active and inactive calls. The calls are words filed in the database; no cut-off is given here.

Chain of Cytochrome P450 1A2 (P05177 whole entry): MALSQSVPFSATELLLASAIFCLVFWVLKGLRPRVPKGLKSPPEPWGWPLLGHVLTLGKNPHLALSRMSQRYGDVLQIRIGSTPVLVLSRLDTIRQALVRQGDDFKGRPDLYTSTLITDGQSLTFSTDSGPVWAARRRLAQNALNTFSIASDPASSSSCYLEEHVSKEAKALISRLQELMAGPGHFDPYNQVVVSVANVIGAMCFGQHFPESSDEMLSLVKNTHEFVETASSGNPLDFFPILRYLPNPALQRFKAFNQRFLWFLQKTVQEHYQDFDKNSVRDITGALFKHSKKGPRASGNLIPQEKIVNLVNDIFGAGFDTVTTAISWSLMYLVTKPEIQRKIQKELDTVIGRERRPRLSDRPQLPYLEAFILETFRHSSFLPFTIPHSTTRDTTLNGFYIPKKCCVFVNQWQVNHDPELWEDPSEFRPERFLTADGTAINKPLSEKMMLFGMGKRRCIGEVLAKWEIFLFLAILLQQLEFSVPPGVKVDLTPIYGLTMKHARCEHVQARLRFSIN
Chain of Cytochrome P450 2E1 (P05181 whole entry, canonical isoform): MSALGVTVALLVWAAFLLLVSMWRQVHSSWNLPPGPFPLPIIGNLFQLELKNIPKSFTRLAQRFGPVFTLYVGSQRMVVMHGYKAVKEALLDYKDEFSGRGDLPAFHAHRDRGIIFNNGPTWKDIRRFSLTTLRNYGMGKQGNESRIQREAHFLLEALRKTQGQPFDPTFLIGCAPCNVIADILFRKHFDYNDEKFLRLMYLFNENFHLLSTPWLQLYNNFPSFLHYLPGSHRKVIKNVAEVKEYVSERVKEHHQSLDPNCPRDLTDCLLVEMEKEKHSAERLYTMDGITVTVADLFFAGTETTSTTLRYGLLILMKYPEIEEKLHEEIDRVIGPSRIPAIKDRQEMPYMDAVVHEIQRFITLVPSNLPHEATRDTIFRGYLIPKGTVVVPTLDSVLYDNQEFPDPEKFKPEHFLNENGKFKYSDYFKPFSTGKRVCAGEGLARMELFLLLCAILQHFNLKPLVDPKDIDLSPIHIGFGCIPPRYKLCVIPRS

For the compound `COc1ccc2c(c1)c(CN1CCN(C)CC1)cn2S(=O)(=O)c1ccccc1Br.CS(=O)(=O)O.O`, in data set [1], the IC50 was more than 10 µM. In addition, the Activity result is listed as “Not Active” in data set [2], “Non-Toxic” in data set [3], “Non-Toxic” in data set [5] and “Non-Toxic” in data set [6]. The result in data set [4] was Active.

Broadly, the IC50 is the concentration that gives 50% inhibition.
